Source: PubChem BioAssay (several laboratories)
APJ antagonist: antagonists of human apelin receptor APJ, primary screen, CHO-K1 cells, beta-arrestin complementation, luminescence; P35414; inhibition, % at 20 µM; hit rate 0.32% among 330,000;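 active = inhibition above about 40% at 20 µM, limit read from the data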;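 note: cells challenged with 10 nM apelin-13 agonist together with compound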
EBI2 block: EBI2 receptor antagonists, beta-arrestin recruitment, primary screen, cell-based, luminescence, 7a,25-OHC stimulation, uHTS; 7a,25-OHC stimulated; inhibition, % at 5 µM; hit rate 0.81% among 360,000; AID 651636, 2012; G-protein coupled receptor 183 (Homo sapiens), P32249; in the data active = inhibition above about 38%;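 note: enzyme fragment complementation signal reports receptor beta-arrestin coupling in cells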
APJ ag: agonists of human apelin receptor APJ, primary screen, CHO-K1 cells, PathHunter beta-arrestin, luminescence; 0% DMSO wells, 100% apelin; activation, % at 20 µM; hit rate 0.11% among 330,000;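 active = activation more than six SD over the plate average, tested at 20 µM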
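Assay system: CHO-K1 APJ beta-arrestin complementation cell line / Compound: single test compound dose, 20 µM final, 1% DMSO / Times: overnight seeding, 90 min compound at 25 °C, 1 h detection / Technique: beta-gal luminescence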
CXCR6 block: CXCR6 receptor inhibitors, primary screen, cell-based, beta-arrestin, luminescence, CHO-K1 PathHunter, 1536-well; inhibition, % at 20 µM; hit rate 0.36% among 360,000; AID 602244, 2012; in the data active = inhibition above about 34%, passing the limit was not always enough;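 note: antagonist mode with CXCL16 agonist at 10 nM final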
Target sequence (O00574 whole entry, looked up): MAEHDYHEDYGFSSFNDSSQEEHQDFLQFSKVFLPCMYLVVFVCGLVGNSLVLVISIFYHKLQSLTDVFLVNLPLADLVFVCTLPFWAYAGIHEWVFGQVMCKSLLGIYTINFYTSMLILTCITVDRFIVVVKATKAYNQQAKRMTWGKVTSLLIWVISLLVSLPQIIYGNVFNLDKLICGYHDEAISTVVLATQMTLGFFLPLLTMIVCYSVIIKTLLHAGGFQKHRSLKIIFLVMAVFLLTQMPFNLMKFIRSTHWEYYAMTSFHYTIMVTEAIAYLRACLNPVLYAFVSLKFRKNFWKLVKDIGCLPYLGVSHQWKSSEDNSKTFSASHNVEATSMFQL
CCR6 antagonist: CCR6 receptor antagonists, primary screen, cell-based, CHO-K1, luminescence, beta-arrestin, uHTS | C-C chemokine receptor type 6 (Homo sapiens), P51684 | CHO-K1 CCR6 PathHunter beta-arrestin, CCL20-stimulated | inhibition, % at 20 µM | hit rate 0.49% among 340,000 | AID 493098, 2011;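 active = compounds whose inhibition of the agonist-driven luminescence signal at 20 µM reaches about 50%, limit read from the data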;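 note: cells stimulated with CCL20 at 14 nM final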
m5-HT2A agonist: mouse Htr2a agonists via beta-arrestin recruitment, primary screen, cell-based, luminescence; hit rate 0.66% among 360,000; activation, % at 7.6 µM; AID 624169, 2012; CHO-K1 mHTR2A beta-arrestin complementation; percent of 30 µM serotonin response; 5-hydroxytryptamine receptor 2A (Mus musculus), P35363;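 active = activation above a run cutoff, the mean activation of all tested compounds plus 3 SD, cut at about 14% in these data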
EBI2 antag conf: EBI2 antagonist hit retest, beta-arrestin, confirmation, cell-based, single concentration, luminescence, 7a,25-OHC stimulation; shares compounds with EBI2 block; 7a,25-OHC antagonism; inhibition, % at 5 µM; hit rate 29% among 2,400; AID 651997, 2013;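 active = inhibition of at least 50%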
EBI2 agonist: EBI2 agonist activity of antagonist hits, confirmation, counter-screen for EBI2 antagonist project, cell-based, single concentration, agonist mode, luminescence. shares compounds with EBI2 block. EBI2-expressing cells, 60 min; 0% vehicle, 100% 7α,25-dihydroxycholesterol control. activation, % at 5 µM. 2,400 tested, under 10 active;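 active = activation of at least 50%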
bGal counter: E. coli beta-galactosidase enzyme inhibition, confirmation, counter-screen for EBI2 antagonist project, biochemical, luminescence, single concentration; AID 652176, 2013; hit rate 1% among 2,400; inhibition, % at 5 µM; shares compounds with EBI2 block; purified beta-galactosidase, luminescent Galacton Star, 15 min;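 active = replicate-average signal at least 3 plate SD below neutral wells, shown as high inhibition, flagging enzyme-inhibiting false positives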;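 note: higher means stronger loss of beta-gal luminescence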
A number is an active result; - = inactive; . = not tested or not shown. An excerpt weighted towards active compounds, which were near 2.2% of everything screened.

SMILES | APJ antagonist | EBI2 block | APJ ag | CXCR6 block | CCR6 antagonist | m5-HT2A agonist | EBI2 antag conf | EBI2 agonist | bGal counter
CC1(c2cccs2)CC(c2cccs2)=C(C#N)C(=O)N1 (stereo not given) | - | 85 | - | - | - | - | 64 | - | -
CC(C)C[C@@H](CN1CCC[C@@H]1CN1C(=S)NC[C@@H]1Cc1ccc(O)cc1)N1C[C@H](Cc2ccc(O)cc2)N(CC2CCCCC2)C1=S | . | 89 | . | - | . | - | - | - | -
Cc1cc(C)cc(NC(=O)Nc2ccc3c(c2)N(C)C(=O)CS3)c1 | - | 38 | - | - | - | - | - | - | -
Nc1nc2ncccn2c1-c1ccc(C(F)(F)F)cc1 | . | - | . | . | . | - | . | . | .
CN(Cc1ccccc1)S(=O)(=O)c1ccc(NC(=S)NC(=O)C(C)(C)C)cc1 | - | - | - | - | - | - | . | . | .
O=C1NC[C@@H](CCCCN2C[C@H](Cc3ccc(O)cc3)N(CCc3ccccc3)C(=O)C2=O)N(CC2CCCCC2)C1=O | . | - | . | - | . | - | . | . | .
COc1cc(/C=C/c2ccc3cccc(O)c3n2)c(Br)cc1O | - | - | - | - | . | - | . | . | .
COc1ccc(CCCc2nnc(SCC(=O)N/N=C\c3ccc(O)c(OC)c3)o2)cc1C | - | - | - | - | - | - | . | . | .
CCc1ccc(/C=C2\SC(N3CCCC3)=NC2=O)cc1 | - | 73 | - | - | - | - | - | - | -
COc1cccc(NC(=O)Cn2c3ccc(F)cc3c3nc4n(c(=O)c32)CCCS4)c1 | - | 92 | - | - | - | - | 72 | - | -
Cc1cc(OCC(=O)N(C)Cc2ccccc2)ccc1Cl | - | 83 | - | - | - | - | 72 | - | -
COc1cc(Cn2c3ccc(NC(=O)CCc4ccc(O)cc4)cc3c(=O)n2C)ccc1F | . | - | . | - | . | - | . | . | .
CCOC(=O)C1=CC[C@@H](c2ccccc2)N(S(=O)(=O)c2ccc(C)cc2)[C@H]1C=C(C)C | . | - | . | - | . | - | . | . | .
CC(=O)N1CCOc2ccc(S(=O)(=O)N3CCC(C(=O)NCc4ccc(C)cc4)CC3)cc21 | - | 94 | - | - | - | - | 85 | - | -
O=C(CCCOc1ccccc1)N1CCN(S(=O)(=O)c2ccccc2)CC1 | - | 46 | - | - | - | - | - | - | -
CC(C)(C)OC(=O)N[C@@H](Cc1ccccc1)c1nnc(SCC(N)=O)o1 | - | - | - | - | - | - | . | . | .
Cc1ccc(/C=C/C(=O)NN2CCN(C)CC2)cc1 | - | 64 | - | - | - | - | - | - | -
O=C(CSc1n[nH]c(=O)[nH]c1=O)Nc1ccc(C(=O)O)cc1 | - | 49 | - | - | - | - | - | - | -
Cc1cccc2c1NC(=O)C2(c1ccc(O)cc1)c1ccc(O)cc1 | - | - | - | - | - | - | . | . | .
O=C(COc1ccc(Br)cc1F)N1CCN(c2ncccn2)CC1 | - | 45.5 | - | - | - | - | - | - | -
O=C(Nc1ccc(F)cc1)C(c1ccccc1OC(F)(F)F)N1CCN(c2cccc(C(F)(F)F)n2)CC1 (stereo not given) | . | - | . | . | . | - | . | . | .
CC(C)Cc1nc2sc3c(NCc4ccco4)ncnc3c2c2c1COC(C)(C)C2 | - | 47 | - | - | - | - | - | - | -
Cc1ccc(/C=C/C(=O)c2ccc(C)cc2)cc1 | - | 61 | - | - | - | - | 66 | - | -
